# Rows were chosen to be rich in hits. Some 4% of all compounds tested hit in one or more screens of this group.
# GRIN3A LBD mod = modulators (binders) of human NR3A ligand-binding domain. NR3A LBD differential scanning fluorimetry, Tm shift; 0% = protein alone, 100% = glycine-bound protein. Tm shift relative to glycine control, % at 25 µM. hit rate 2.5% among 340,000. AID 1259313;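 active means melting temperature shift of at least 10% of the positive control shift, at one fixed dose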
# iPSC survival up = hiPSC single-cell survival enhancement; ATPlite luminescence; 100% = ROCK inhibitor wells, 0% = DMSO; survival enhancement, % at 20 µM; hit rate 0.044% among 360,000; in the data active means survival enhancement above about 18%;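 further: cells exposed to compounds for 16 hours before the ATP read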
# Arrestin-AP2 inh = blocks beta-arrestin peptide binding to AP2 adaptin; FITC-arrestin peptide / GST-AP2 beads, flow cytometry; AP2 beta2 appendage carries R879A mutation; inhibition, % at 10 µM; hit rate 0.31% among 340,000;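 active means inhibition above a set limit, near 3 SD of compounds lacking own fluorescence, cut at about 54% in these data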;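 further: plate controls were DMSO wells for no effect and 5 µM unlabelled arrestin peptide for full effect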
#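 Test system: GST-tagged AP2 beta2-adaptin appendage (R879A) on 4 µm glutathione beads; also added: fluorescein-tagged arrestin peptide at 50 nM final; timing: 12 min plus 1 h, RT; signal: flow cytometry, FL1 (488/535 nm); read-out: percent drop in bead-associated FITC signal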
# FAS-TE inh = FAS thioesterase (human) inhibition; inhibition, % at 15 µM; P49327; hit rate 0.67% among 360,000; AID 602261; recombinant FAS-TE, OMFH fluorogenic substrate, fluorescence endpoint;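 active means compounds whose normalised, plate-corrected inhibition of enzyme fluorescence in the single-dose primary screen is 50% or more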;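 further: 0% = DMSO with enzyme and 100% = substrate without enzyme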
# H9c2 protect = protects H9c2 cardiomyocytes from peroxide injury. H2O2 injury protection, ATPLite, 2 h. protection from H2O2 cell death, % at 20 µM. hit rate 0.63% among 360,000;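 active means compounds giving at least 50% protection of heart cells from peroxide-induced death in the single-dose screen, raw or plate-pattern-corrected value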;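 further: 0% = DMSO wells with peroxide and 100% = DMSO wells without peroxide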
# SENP1 FRET inh = inhibitors of human SENP1 SUMO protease catalytic domain. Q9P0U3. recombinant SENP1 catalytic domain, CyPet-SUMO1-YPet FRET cleavage. inhibition, % at 10 µM. hit rate 0.21% among 360,000. AID 624204;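 active means inhibition at least 30% at 10 µM, raw YFP signal under a set limit, fluorescence ratio 0.5 to 1.5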;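 further: 0% = enzyme with DMSO and 100% = no enzyme wells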
#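 System: Recombinant human SENP1 catalytic domain, His6-tagged | Incubation: Enzyme reaction for 50 min at room temperature, dark | Medium: Tris pH 8 with BME, BSA, NP40 and catalase | Also added: 25 nM SUMO1 FRET substrate | Compound: 10 µM single point, 0.5% DMSO | Measured by: FRET fluorescence in CFP and YFP emission channels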
# * = called active by the depositor; . = no result shown.
SMILES,GRIN3A LBD mod,iPSC survival up,Arrestin-AP2 inh,FAS-TE inh,H9c2 protect,SENP1 FRET inh
C=CCn1c(CNc2ccc(C)cc2)nnc1SCC(=O)N/N=C/c1ccc(O)cc1O,-11.1,-3.1,-1.3,6.0,68.1*,-8.2
CCOC(=O)Nc1ccc2c(c1)Nc1ccccc1S2,12.3*,0.9,12.5,26.9,-8.1,1.8
C=CCN1C(=O)c2ccc(C(=O)N3CCN(S(=O)(=O)c4cc(C)ccc4C)CC3)cc2C1=O,-0.7,-0.5,6.7,10.4,1.7,-0.4
O=C(COc1cccc(F)c1)Nc1nc(-c2ccccn2)cs1,.,0.5,.,1.2,58.7*,-10.2
Cc1ccc(C(=O)COC(=O)CNS(=O)(=O)c2ccccc2)cc1[N+](=O)[O-],17.7*,2.5,3.3,-0.4,16.3,3.9
O=C(Cc1ccccc1)NN1C(=O)/C(=C/c2ccc(C(=O)O)cc2)SC1=S,3.6,1.0,7.1,-5.0,2.3,1.5
Cc1[nH]c2ccccc2c1-c1csc(NC(=O)CSCC(=O)O)n1,0.6,0.7,5.4,-6.6,5.2,-0.8
Cc1cc(-n2c(SCC(=O)Nc3ccc(F)c(F)c3)nc3n[nH]c(C)c3c2=N)ccc1Cl,25.5*,-0.5,11.2,6.4,5.1,2.1
O=C(NC(=S)Nc1ccccn1)c1ccccc1,4.9,-0.5,-1.3,-8.5,-16.1,2.2
Cc1ccc(C(=O)/C=C/c2cn(CN3CCN(C)CC3)c3ccccc23)cc1,38.1*,-0.3,2.0,-5.0,-12.5,-22.6
Oc1cccc(/C=N/NC(=S)NCCN2CCOCC2)c1O,0.8,-0.6,-3.3,-8.0,48.9*,-6.9
COc1cccc(NC(=O)c2ccc(C(=O)c3ccccc3)o2)c1,-13.7,1.5,2.8,13.6,-7.4,2.5
c1ccc(COc2ccc(-c3cc4nc(NCCCn5ccnc5)ccn4n3)cc2)cc1,.,-4.1,.,-22.1,-9.2,-26.6
Cc1cc(-c2nc3cc(F)ccc3s2)ccc1N,13.0*,-3.2,-4.5,10.4,-17.7,-46.3
O=C(CC[C@H]1O[C@@H](n2ccc(=O)[nH]c2=O)[C@H](O)[C@@H]1O)N[C@H](Cc1ccccc1)C(=O)NC1CCCCC1,.,4.4,.,-6.4,1.2,-1.8
O=C(NS(=O)(=O)c1ccccc1)c1cccc(Br)c1,20.6*,-0.5,-2.0,-4.6,3.8,-0.2
O=C(Nc1ccc(C(=O)O)cc1)Nc1ccc([N+](=O)[O-])cc1,1.1,-0.7,18.5,-4.3,2.7,-0.3
CCCCN(C)c1c(C)nc2ccc(C(=O)NCCCn3ccnc3)cn12,.,-0.9,.,-7.1,4.6,-2.6
CCNS(=O)(=O)c1ccc(NC(=O)Nc2ccc3c(c2)OCO3)cc1,24.6*,-0.5,-4.8,-0.3,-5.4,-0.2
COc1ccc(C(C(=O)c2ccccc2)c2ccccc2)cc1 (stereo not drawn),.,.,.,.,.,3.0
Cc1ccc(-c2cc([C@H]3[C@@H]4C=CCC[C@@]4(C)C(=O)N3Cc3ccccc3)ccc2F)cc1,-1.8,-2.7,21.5,28.7,-2.2,2.0
CN(C)c1ccc(CNC(=O)C2Cc3c(-c4cccc(C(N)=O)c4)ccnc3O2)cc1 (stereo not drawn),.,1.3,.,-8.9,46.2,0.9
O=C(N/N=C/c1ccc(-c2ccc(Br)cc2)o1)c1ccc2c(c1)OCO2,10.8*,-0.9,16.2,1.8,-1.0,-17.6
CCc1ccc(-c2cc(C)no2)cc1S(=O)(=O)Nc1ccc(Cl)cn1,-1.6,0.2,22.6,2.8,-4.6,1.5
O=C(Nc1ccc(C(O)(C(F)(F)F)C(F)(F)F)cc1)c1ccc(Cl)c([N+](=O)[O-])c1,12.6*,-0.7,8.1,49.2,-21.0,3.1
SMILES,GRIN3A LBD mod,iPSC survival up,Arrestin-AP2 inh,FAS-TE inh,H9c2 protect,SENP1 FRET inh
COc1ccc(NCC(=O)N/N=C/c2c(C)nn(Cc3ccccc3)c2Cl)cc1,-4.9,1.3,5.4,-6.6,-1.5,0.5
COc1c(F)c(F)c(C(=O)Nc2ccc(-c3nc4ccccc4[nH]3)cc2)c(F)c1F,13.4*,0.3,0.7,-7.9,1.9,3.9
CCc1ccc(CCC(=O)Nc2ccc(OC)cc2)o1,32.5*,2.2,-6.0,-2.0,8.3,-3.8
NS(=O)(=O)c1ccc(CCNC(=O)c2cc(-c3cc(Cl)ccc3O)n[nH]2)cc1,25.0*,-0.6,-4.4,-2.4,6.2,1.4
O=C(N/N=C/c1ccccc1O)C1SCCCS1,2.9,0.5,30.0,-4.1,70.5*,-34.3
Cc1cc(C)cc(NC(=S)/N=C(\N)Nc2nc(C)c3ccccc3n2)c1,-14.3,-0.3,3.8,44.2,-4.0,-2.2
O=C(Nc1ccccc1)OCCCCCOC(=O)Nc1ccccc1,46.1*,0.0,-16.8,-6.6,-5.1,0.4
COc1ccc(OC)c(NC(=O)c2cc(-c3cc(C)c(C)cc3O)n[nH]2)c1,40.5*,0.7,4.1,3.3,-2.6,0.9
Cc1cnc(C(=O)OCC(=O)N2c3ccccc3NC(=O)C2(C)C)cn1,0.6,-2.0,5.2,-7.7,-3.4,-0.4
NC(c1ccccc1)c1csc(Nc2ccc(C(=O)c3ccccc3)cc2)n1 (stereo not drawn),.,2.7,.,-13.8,-12.1,-6.4
N=NC(=O)c1ccccc1Nc1c(O)[nH]c2ccccc12,-3.1,-3.2,5.0,1.1,-17.4,12.4
Cc1cccc(C)c1NC(=O)C(c1ccccc1)N1CCN(c2ccc(F)cc2)CC1 (stereo not drawn),.,0.7,.,4.8,2.3,1.4
COc1ccccc1C1NC(=O)CS1 (stereo not drawn),14.0*,-0.4,-0.8,-9.7,5.6,0.0
CCN(CC)CCNC(=O)c1cc([N+](=O)[O-])c(N(C)C)cc1OC,-2.1,0.7,-6.9,-0.6,6.4,0.7
COCCNC(=O)C1(C)Cc2c(-c3cccc(C(F)(F)F)c3)ccnc2O1 (stereo not drawn),.,-1.5,.,-1.4,-2.2,0.6
Cc1ccccc1-n1c(SCC(=O)Nc2ccccc2)nc2nc3c(cc2c1=O)CCCC3,6.0,-1.5,12.3,21.1,33.3,-15.7
C[C@H](CO)N1C[C@H](C)[C@H](CN(C)Cc2ccncc2)Oc2cc(-c3ccccc3F)ccc2S1(=O)=O,.,0.5,.,6.6,-4.4,-0.6
O=C(Nc1cccc(Cl)c1)OCCOC(=O)Nc1cccc(Cl)c1,28.7*,2.3,-3.2,29.2,-12.9,-0.7

# From PubChem
